What all share (format): ADME, organism-based
The subject of data set [1] is Blood. The data set can be described thus: Biodistribution in blood of C.B.-17/Icr scid/scid Jcl mouse xenografted with human LNCAP and PC3 cells at 25.9 MBq, iv after 2 mins. The following applies: in vivo.
Data set [2] relates to Kidney. The data set can be described thus: Drug excretion in C.B.-17/Icr […] Jcl mouse kidney xenografted with human LNCAP and PC3 cells at 25.9 MBq, iv. The following applies: in vivo.
For data set [3], the system named is Liver. The data set can be described thus: Drug excretion in C.B.-17/Icr […] Jcl mouse liver xenografted with human LNCAP and PC3 cells at 25.9 MBq, iv. The following applies: in vivo.
Data set [4] has as its system LNCaP. The data set is described as follows: Biodistribution in LNCAP cells in C.B.-17/Icr +/+ Jcl mouse xenografted with human LNCAP and PC3 cells at 25.9 MBq, iv after 30 mins in presence of 2-PMPA. The following applies: in vivo, 0.5 h. The essentials:
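Blocking study: ¹²⁵I-labelled tracer coinjected iv by tail vein with 2-PMPA (50 mg/kg) in LNCaP/PC-3 xenograft-bearing mice (22–24 g). Mice decapitated 30 min after injection; tissues weighed and counted; uptake as %ID/g.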

Data set [5] concerns Nucleic Acid. The data set can be described thus: Ratio of drug level in human LNCAP cells xenografted in C.B.-17/Icr +/+ Jcl mouse to muscle of C.B.-17/Icr +/+ Jcl mouse xenografted with human LNCAP and PC3 cells at 25.9 MBq, iv after 6 hrs. The following applies: in vivo. The gist of the method:
(§1)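 Tumor-to-blood and tumor-to-muscle ratios were calculated from %ID/g values in ¹²⁵I-tracer biodistribution in LNCaP/PC-3 xenografted mice. Tail-vein dosing, n=4 per time point, sacrifice at 2 min, 30 min, 1, 3 or 6 h.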

Data set [6] concerns PC-3. The data set can be described thus: Biodistribution in PC3 cells in C.B.-17/Icr +/+ Jcl mouse xenografted with human LNCAP and PC3 cells at 25.9 MBq, iv after 6 hrs. The following applies: in vivo. The essentials: (§2)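 ¹²⁵I-labelled tracer given iv by tail vein to mice (22–24 g) bearing LNCaP (left shoulder) and PC-3 (right shoulder) xenografts of about 5–10 mm, grown from 1–5 × 10⁶ cells in 1:1 Matrigel. n=4 per time point; decapitated at 2 min, 30 min, 1, 3, 6 h. Tissues weighed and counted; uptake as %ID/g, mean ± SD.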

Data set [7] relates to Kidney. The data set is described as follows: Biodistribution in kidney of C.B.-17/Icr […] Jcl mouse xenografted with human LNCAP and PC3 cells at 25.9 MBq, iv after 6 hrs. The following applies: in vivo. The essentials:
as §2

The next data set relates to Intestine. The data set is described as follows: Biodistribution in intestine of C.B.-17/Icr […] Jcl mouse xenografted with human LNCAP and PC3 cells at 25.9 MBq, iv after 6 hrs. The note with it: in vivo. The gist of the method:
as §2

The subject of data set [8] is Nucleic Acid. The data set can be described thus: Ratio of drug level in human LNCAP cells xenografted in C.B.-17/Icr +/+ Jcl mouse to muscle of C.B.-17/Icr +/+ Jcl mouse xenografted with human LNCAP and PC3 cells at 25.9 MBq, iv after 3 hrs. The following applies: in vivo. The gist of the method:
as §1

In data set [9] the test system is PC-3. The data set can be described thus: Biodistribution in PC3 cells in C.B.-17/Icr +/+ Jcl mouse xenografted with human LNCAP and PC3 cells at 25.9 MBq, iv after 3 hrs. The following applies: in vivo. The gist of the method: as §2
The subject of data set [10] is LNCaP. The data set is described as follows: Biodistribution in LNCAP cells in C.B.-17/Icr +/+ Jcl mouse xenografted with human LNCAP and PC3 cells at 25.9 MBq, iv after 3 hrs. The following applies: in vivo. The gist of the method:
as §2

The test system of data set [11] is Nucleic Acid. The data set can be described thus: Ratio of drug level in human LNCAP cells xenografted in C.B.-17/Icr +/+ Jcl mouse to muscle of C.B.-17/Icr +/+ Jcl mouse xenografted with human LNCAP and PC3 cells at 25.9 MBq, iv after 1 hr. The note with it: in vivo. The gist of the method: as §1
The nature of data set [12]: Ratio of drug level in human PC3 cells xenografted in C.B.-17/Icr +/+ Jcl mouse to blood of C.B.-17/Icr +/+ Jcl mouse xenografted with human LNCAP and PC3 cells at 25.9 MBq, iv after 1 hr. The following applies: PC3 tumour xenograft relative to blood. The essentials:
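Mice (22–24 g) carried PC-3 (right shoulder) and LNCaP (left shoulder) tumors, raised by injecting 1–5 × 10⁶ cells in 1:1 PBS/Matrigel and used at about 5–10 mm diameter. [¹²⁵I]-tracer was given via the tail vein, n=4 per time point, and mice were decapitated at 2 min, 30 min, 1, 3 or 6 h. Tissues were weighed and γ-counted as %ID/g. Tumor/blood and tumor/muscle ratios were taken from %ID/g, mean ± SD.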

Data set [13] can be described thus: Ratio of drug level in human LNCAP cells xenografted in C.B.-17/Icr +/+ Jcl mouse to blood of C.B.-17/Icr +/+ Jcl mouse xenografted with human LNCAP and PC3 cells at 25.9 MBq, iv after 1 hr. The following applies: LNCAP tumour xenograft relative to blood. The essentials:
as §1

Data set [14] has as its system LNCaP. The data set is described as follows: Biodistribution in LNCAP cells in C.B.-17/Icr +/+ Jcl mouse xenografted with human LNCAP and PC3 cells at 25.9 MBq, iv after 1 hr. The following applies: in vivo. The gist of the method: as §2
The subject of data set [15] is Nucleic Acid. The data set can be described thus: Ratio of drug level in human LNCAP cells xenografted in C.B.-17/Icr +/+ Jcl mouse to muscle of C.B.-17/Icr +/+ Jcl mouse xenografted with human LNCAP and PC3 cells at 25.9 MBq, iv after 30 mins. The following applies: in vivo, 0.5 h. The gist of the method: as §1
Data set [16] has as its system Nucleic Acid. The data set is described as follows: Ratio of drug level in human LNCAP cells to human PC3 cells xenografted in C.B.-17/Icr […] Jcl mouse at 25.9 MBq, iv after 30 mins. The note with it: in vivo, 0.5 h.
The test system of data set [17] is PC-3. The data set is described as follows: Biodistribution in PC3 cells in C.B.-17/Icr +/+ Jcl mouse xenografted with human LNCAP and PC3 cells at 25.9 MBq, iv after 30 mins. The following applies: in vivo, 0.5 h. The essentials: as §2
In data set [18] the test system is Liver. The data set is described as follows: Biodistribution in liver of C.B.-17/Icr […] Jcl mouse xenografted with human LNCAP and PC3 cells at 25.9 MBq, iv after 30 mins. The note with it: in vivo, 0.5 h. The gist of the method:
as §2

The test system of data set [19] is Blood. The data set is described as follows: Biodistribution in blood of C.B.-17/Icr +/+ Jcl mouse xenografted with human LNCAP and PC3 cells at 25.9 MBq, iv after 30 mins. The note with it: in vivo, 0.5 h. The gist of the method: as §2
A further data set relates to Thyroid gland. The data set is described as follows: Biodistribution in thyroid of C.B.-17/Icr +/+ Jcl mouse xenografted with human LNCAP and PC3 cells at 25.9 MBq, iv after 2 mins. The note with it: in vivo. The essentials: (§3)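 Radioiodinated (¹²⁵I) tracer given by tail-vein injection to mice bearing LNCaP (left shoulder) and PC-3 (right shoulder) xenografts, 22–24 g, grown to about 5–10 mm. Groups of n=4 were decapitated at 2 min, 30 min, 1 h, 3 h or 6 h. Tissues were weighed and counted, and uptake was expressed as %ID/g (mean ± SD).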

Another data set deals with Lung. The data set is described as follows: Biodistribution in lung of C.B.-17/Icr +/+ Jcl mouse xenografted with human LNCAP and PC3 cells at 25.9 MBq, iv after 2 mins. The following applies: in vivo. The essentials:
as §3

The test system of data set [20] is Liver. The data set is described as follows: Biodistribution in liver of C.B.-17/Icr […] Jcl mouse xenografted with human LNCAP and PC3 cells at 25.9 MBq, iv after 2 mins. The following applies: in vivo. The essentials:
as §2

For data set [21], the system named is Blood. The data set is described as follows: Biodistribution in blood of C.B.-17/Icr +/+ Jcl mouse xenografted with human LNCAP and PC3 cells at 25.9 MBq, iv after 2 mins. The note with it: in vivo. The essentials:
as §2

The structures appear in SMILES notation.

We go through one molecule from ChEMBL document CHEMBL2429791, “Preparation of asymmetric urea derivatives that target prostate-specific membrane antigen for SPECT imaging” (J Med Chem, 2013).

With `O=C(O)CC[C@H](NC(=O)N[C@@H](CSC1CC(=O)N(CCCC[C@H](NC(=O)CNC(=O)c2cccc([125I])c2)C(=O)O)C1=O)C(=O)O)C(=O)O` (some centres undefined), the Drug uptake is 8.9 % ID/g with Blood [1]; “Not Active” with LNCaP [4]; 0.2 % ID/g with PC-3 [6]; 97.1 % ID/g in the data set with Kidney [7]; 5.3 % ID/g in the data set on Intestine; 0.3 % ID/g in the data set on PC-3 [9]. For the same molecule, the Drug uptake with LNCaP [10] amounted to 9.5 % ID/g; with LNCaP [14] it was 7 % ID/g; in the data set with PC-3 [17], 0.9 % ID/g; in the data set with Liver [18] it was 13.7 % ID/g; with Blood [19], 1.3 % ID/g; in the data set on Thyroid gland, 0.02 %ID. Besides, the Drug uptake in the data set with Lung amounted to 6.8 % ID/g; in the data set with Liver [20], 22.5 % ID/g; in the data set with Blood [21] it was 7.4 % ID/g. In addition, the Drug excretion entry in the data set with Kidney [2] and in the data set on Liver [3] was “Active” throughout. For the same molecule, the Ratio was found to be 76.7 in the data set on Nucleic Acid [5]; 49.4 in the data set on Nucleic Acid [8]; 15.5 in the data set on Nucleic Acid [11]; 11.1 in the data set with Nucleic Acid [15]; 10.1 with Nucleic Acid [16]. Also, the results for the concentration ratio (Kp) at 1 h in data set [12] and in [13] were 0.7 and 6.9, respectively.
